What all share (format): cell-based
For one assay, the system named is CCRF-CEM. Kind of assay: Cytotoxicity against human CEM cells. A digest of the protocol:
(§1)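 Human Molt 4/C8 and CEM T-lymphocytes and murine L1210 cells were each exposed to at least three compound concentrations at 37 °C for 48 h. Growth inhibition was then measured, and IC50 values were derived from it.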

Assay [1] in a line: Cytotoxicity against human Molt4/C8 cells. The conditions noted are these: MOLT-4. An outline of the steps: as §1
The subject of a further assay is L1210. Kind of assay: Cytotoxicity against […] mouse L1210 cells. A digest of the protocol: as §1
A short description of assay [2]: Cytotoxicity against human RPMI8226 cells. The conditions noted are these: RPMI-8226.
The test system of another assay is HCT-116. The assay is described as follows: Cytotoxicity against human HCT116 cells.
In another assay the test system is HCT-15. Kind of assay: Cytotoxicity against human HCT15 cells.
The nature of assay [3]: Cytotoxicity against human NCI49 cell lines.
The test system of another assay is KM12. Kind of assay: Cytotoxicity against human KM12 cells.
In a further assay the test system is COLO 205. Kind of assay: Cytotoxicity against human COLO205 cells.
For another assay, the system named is K562. The assay is described as follows: Cytotoxicity against human K562 cells.
A further assay concerns SW-620. The assay is described as follows: Cytotoxicity against human SW620 cells.
Assay [4] in a line: Cytotoxicity against human HL60 (TB) cells. The conditions noted are these: HL-60.

For `O=C1/C(=C/c2ccccc2)CN(C(=O)c2ccc(OCCN3CCCCC3)cc2)C/C1=C\c1ccccc1`, the IC50 (in general, the concentration that inhibits the measured activity by half) in the assay on CCRF-CEM amounted to 1160 nM; in assay [1], 1480 nM; with L1210, 8400 nM.

As for `CCN(CC)CCOc1ccc(C(=O)N2C/C(=C\c3ccccc3)C(=O)/C(=C/c3ccccc3)C2)cc1`, the 50% inhibitory concentration (IC50) is less than 10 nM in assay [2]; 1650 nM in the assay on CCRF-CEM; less than 10 nM in the assay on HCT-116; 1280 nM in assay [1]; 1170 nM in the assay with HCT-15; 8230 nM in the assay with L1210. The 50% inhibitory concentration (IC50) in [3] was less than 1380 nM; in the assay on KM12, 1740 nM; in the assay with COLO 205 it was 2630 nM; in the assay on K562, 43 nM; in the assay with SW-620, 1350 nM.

For the molecule `CN(C)CCOc1ccc(C(=O)N2C/C(=C\c3ccc([N+](=O)[O-])cc3)C(=O)/C(=C/c3ccc([N+](=O)[O-])cc3)C2)cc1`, the half-inhibitory concentration (IC50) with CCRF-CEM worked out at 319 nM; in assay [1] it was 314 nM; with L1210, 5190 nM.

Take `CC[N+](C)(CC)CCOc1ccc(C(=O)N2C/C(=C\c3ccc([N+](=O)[O-])cc3)C(=O)/C(=C/c3ccc([N+](=O)[O-])cc3)C2)cc1`: the IC50 came to 39300 nM with CCRF-CEM, 40200 nM in [1] and 65000 nM with L1210.

Regarding `CN(C)CCOc1ccc(C(=O)N2C/C(=C\c3ccccc3)C(=O)/C(=C/c3ccccc3)C2)cc1`, the IC50 is 1240 nM in the assay with CCRF-CEM, 580 nM in [1] and 10200 nM in the assay on L1210.

Take `COc1ccc(C(=O)N2C/C(=C\c3ccccc3)C(=O)/C(=C/c3ccccc3)C2)cc1`: the IC50 stood at 5000 nM in the assay with CCRF-CEM, 2390 nM in assay [1] and 37800 nM in the assay with L1210.

As to `O=C1/C(=C/c2ccccc2)CN(C(=O)c2ccc(OCCN3CCOCC3)cc2)C/C1=C\c1ccccc1`, the IC50 was found to be 123 nM in [2]; 6840 nM with CCRF-CEM; 339 nM in the assay on HCT-116; 8420 nM in [1]; 1450 nM in the assay on HCT-15; 222000 nM in the assay on L1210. Further, the IC50 in [3] was more than 2630 nM; in the assay with KM12, 129 nM; with COLO 205, 22900 nM; in the assay with K562, 158 nM; with SW-620, 191 nM; in assay [4] it was 562 nM.

As for `CCN(CC)CCOc1ccc(C(=O)N2C/C(=C\c3ccc([N+](=O)[O-])cc3)C(=O)/C(=C/c3ccc([N+](=O)[O-])cc3)C2)cc1`, the IC50 in the assay with CCRF-CEM is 340 nM; in [1] it was 310 nM; in the assay on L1210 it was 3630 nM.

`CCN(CC)CCOc1ccc(C(=O)N2C/C(=C\c3ccc(C)cc3)C(=O)/C(=C/c3ccc(C)cc3)C2)cc1`: the IC50 in the assay on CCRF-CEM is 1330 nM; in [1], 1320 nM; with L1210, 2280 nM.

On to `O=C1/C(=C/c2ccc([N+](=O)[O-])cc2)CN(C(=O)c2ccc(OCCN3CCOCC3)cc2)C/C1=C\c1ccc([N+](=O)[O-])cc1`, for which the IC50 in the assay with CCRF-CEM was 379 nM; in assay [1], 343 nM; with L1210 it was 6340 nM.

For `O=C1/C(=C/c2ccccc2)CN(C(=O)c2ccccc2)C/C1=C\c1ccccc1`, the IC50 was found to be 1640 nM in the assay on CCRF-CEM, 1700 nM in assay [1] and 12000 nM in the assay on L1210.

`O=C1/C(=C/c2ccc([N+](=O)[O-])cc2)CN(C(=O)c2ccc(OCCN3CCCCC3)cc2)C/C1=C\c1ccc([N+](=O)[O-])cc1`: the IC50 in the assay on CCRF-CEM is 315 nM; in assay [1], 330 nM; in the assay on L1210, 4740 nM.

With `CCN(CC)CCOc1ccc(C(=O)N2C/C(=C\c3ccc(Cl)cc3)C(=O)/C(=C/c3ccc(Cl)cc3)C2)cc1`, the IC50 stood at 12300 nM with CCRF-CEM, 18300 nM in assay [1] and 47300 nM with L1210.

Regarding `CC[N+](C)(CC)CCOc1ccc(C(=O)N2C/C(=C\c3ccc(Cl)cc3)C(=O)/C(=C/c3ccc(Cl)cc3)C2)cc1`, the values for the 50% inhibitory concentration (IC50) (in the assay on CCRF-CEM; in [1]; in the assay with L1210) were 71200 nM, 55800 nM and 729000 nM, respectively.

These data come from ChEMBL document CHEMBL1144477, “Design, synthesis and cytotoxic properties of novel 1-[4-(2-alkylaminoethoxy)phenylcarbonyl]-3,5-bis(arylidene)-4-piperidones and related compounds” (Eur J Med Chem, 2007).
